18 compounds from ChEMBL document CHEMBL1126584 (J Med Chem, 1993) can be followed below.

pKi: −log10 of the molar value. Some results are limits rather than exact numbers.

Test [1] concerns the target T1, D(2) dopamine receptor (Rattus norvegicus, UniProt P61169). Briefly: Binding affinity against D2 receptor in rat corpus striatum using [3H]sulpiride as the radioligand. Type of test: tissue-based. In outline:
(§1)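 Fresh rat striatum homogenised in 50 mM Tris-HCl pH 7.5, pellet resuspended in buffer with 100 mM NaCl to 3.75 mg wet weight/mL. Incubated with 3 nM [3H]sulpiride for 60 min at 25 °C, in triplicate; 10 μM haloperidol defined nonspecific binding. Filtration on polyethyleneimine-treated filters; IC50 from concentration-response curves converted to Ki by Cheng-Prusoff; mean of at least three determinations.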

Test [2] concerns the target T1, D(2) dopamine receptor. Briefly: Compound was tested for binding affinity against D2 receptor in rat corpus striatum, using [3H]sulpiride as the radioligand. In kind it is tissue-based. The gist of the method: as §1

T1 sequence (P61169 whole entry): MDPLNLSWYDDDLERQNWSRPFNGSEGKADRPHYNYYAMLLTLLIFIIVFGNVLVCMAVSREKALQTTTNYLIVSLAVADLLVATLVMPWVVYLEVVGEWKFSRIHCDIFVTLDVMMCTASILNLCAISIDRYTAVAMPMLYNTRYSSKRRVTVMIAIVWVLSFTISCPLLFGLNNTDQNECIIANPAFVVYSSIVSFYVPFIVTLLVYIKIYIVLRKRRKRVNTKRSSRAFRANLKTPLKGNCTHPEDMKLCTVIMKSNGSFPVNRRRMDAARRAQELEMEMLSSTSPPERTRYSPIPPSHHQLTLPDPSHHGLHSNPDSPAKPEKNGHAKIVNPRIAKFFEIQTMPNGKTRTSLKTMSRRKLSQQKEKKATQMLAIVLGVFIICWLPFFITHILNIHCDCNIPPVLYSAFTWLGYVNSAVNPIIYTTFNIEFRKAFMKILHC

One may read the pKi as −log10 of the Ki, conventionally taken in molar units. The low end stands for a high Ki, the high end for a low Ki. In the case of `c1ccc2c3c([nH]c2c1)CC1CCC3N1CCCCc1nccs1` (stereo not drawn), the negative-log Ki (pKi) at D(2) dopamine receptor [1] is 5.65.

In turn, `c1ccc2c(c1)CN(CCN1C3CCC1c1c([nH]c4ccccc14)C3)C2` (stereo not drawn) had a negative-log Ki (pKi) on D(2) dopamine receptor [1] of 5.70.

With `Fc1ccc2[nH]c3c(c2c1)C1CCC(C3)N1Cc1ccccc1` (stereo not drawn), the pKi at D(2) dopamine receptor [1] is 5.62.

`CCN1C2CCC1c1c([nH]c3ccccc13)C2` (stereo not drawn) had a negative-log Ki (pKi) at D(2) dopamine receptor [1] of under 5.00.

`CN(CCN1C2CCC1c1c([nH]c3ccccc13)C2)C(=O)Cc1ccc(Cl)c(Cl)c1` (stereo not drawn) gave a pKi at D(2) dopamine receptor [1] of 5.42.

The compound `c1ccc(-n2c3c(c4ccccc42)C2CCC(C3)N2)cc1` (stereo not drawn) gave a pKi on D(2) dopamine receptor [1] of 5.00.

Turning to `CCCN1C2CCC1c1c([nH]c3ccccc13)C2` (stereo not drawn), at D(2) dopamine receptor [1], the negative logarithm of the Ki (pKi) was 4.95.

`c1csc(CCCCN2C3CCC2c2c([nH]c4ccccc24)C3)c1` (stereo not drawn) had a pKi on D(2) dopamine receptor [1] of 6.21.

Regarding `O=C1CC2(CCCC2)CC(=O)N1CCCCN1C2CCC1c1c([nH]c3ccccc13)C2` (stereo not drawn), on D(2) dopamine receptor [1], the pKi is 5.52.

Turning to `c1ccc2c3c([nH]c2c1)CC1CCC3N1` (stereo not drawn), on D(2) dopamine receptor [2], the pKi was under 4.00.

Regarding `CC/C=C/N1C2CCC1c1c([nH]c3ccccc13)C2` (stereo not drawn), the pKi on D(2) dopamine receptor [1] was 6.15.

Take `O=C(CCCN1C2CCC1c1c([nH]c3ccccc13)C2)c1ccc(F)cc1` (stereo not drawn): at D(2) dopamine receptor [1], the pKi was 6.57.

For the compound `c1ccc(CCCCN2C3CCC2c2c([nH]c4ccccc24)C3)cc1` (stereo not drawn), the pKi at D(2) dopamine receptor [1] is 6.13.

`c1ccc(CCCCN2C3CCC2c2c(n(-c4ccccc4)c4ccccc24)C3)cc1` (stereo not drawn) showed a pKi on D(2) dopamine receptor [1] of 5.80.

On D(2) dopamine receptor [1], `c1coc(CCCCN2C3CCC2c2c([nH]c4ccccc24)C3)c1` (racemic) showed a pKi of 5.90.

As for `c1coc(CCCCN2C3CCC2c2c([nH]c4ccccc24)C3)c1` (single isomer, unassigned; (+)), the pKi on D(2) dopamine receptor [1] is 6.48.

As to `c1coc(CCCCN2C3CCC2c2c([nH]c4ccccc24)C3)c1` (single isomer, unassigned; (-)), at D(2) dopamine receptor [1], the negative logarithm of the Ki (pKi) was 5.50.

On to `c1coc(CCCCN2C3CCC2c2c([nH]c4ccccc24)C3)c1` (stereo in doubt; 40), for which, at D(2) dopamine receptor [1], the negative-log Ki (pKi) was 5.90.
